Columns and labels:
[1] = target: Mitogen-activated protein kinase 14 (Homo sapiens, UniProt Q16539); experiment: Inhibition of p38 alpha Lys2 labeling site in human Huh-7 cell lysate at 1 uM by KiNativ Profiling analysis relative to control; assay type: subcellular
[2] = target: Mitogen-activated protein kinase kinase kinase kinase 4 (Homo sapiens, UniProt O95819); experiment: Inhibition of ZC1 Lys2 labeling site in human A-375 cells at 0.5 uM by KiNativ Profiling analysis relative to control; assay type: cell-based
[3] = target: Protein kinase C alpha type (Homo sapiens) (UniProt P17252); experiment: Inhibition of PKCa Lys2 labeling site in human A-375 cells at 5 uM by KiNativ Profiling analysis relative to control; assay type: cell-based
[4] = target: Cyclin-dependent kinase 18 (Homo sapiens) (UniProt Q07002); experiment: Inhibition of PCTAIRE3 Lys1 labeling site harbouringSKLTENLVALKEIR in human A-375 cells at 0.5 uM by KiNativ Profiling analysis relative to control; assay type: cell-based
Summary of the method: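 Live A375 melanoma cells were treated with compound at 5 or 0.5 μM, then lysed. Lysates were labeled with a lysine-reactive ATP or ADP-biotin probe. Read-out was the compound's protection of kinase labeling sites from probe labeling (KiNativ).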

[5] = target: T1, Aurora kinase C (Homo sapiens) (UniProt Q9UQB9); experiment: Inhibition of AurC ATP Loop labeling site in human A-375 cells at 0.5 uM by KiNativ Profiling analysis relative to control; assay type: cell-based
T1 sequence (whole entry): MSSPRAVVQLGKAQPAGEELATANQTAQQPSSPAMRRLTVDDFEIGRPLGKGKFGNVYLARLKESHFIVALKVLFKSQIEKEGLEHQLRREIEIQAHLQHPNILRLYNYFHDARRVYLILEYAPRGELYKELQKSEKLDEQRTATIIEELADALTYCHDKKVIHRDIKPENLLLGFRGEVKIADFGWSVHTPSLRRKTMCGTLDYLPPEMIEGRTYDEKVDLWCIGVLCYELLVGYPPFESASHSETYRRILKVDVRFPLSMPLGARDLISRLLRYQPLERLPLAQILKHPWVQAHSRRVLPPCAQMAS
Summary of the method: (§1)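 Live A375 melanoma cells were treated with compound at 5 or 0.5 μM, then lysed. The lysates were labeled with a lysine-reactive ATP or ADP-biotin probe. Kinase protection from probe labeling was measured by KiNativ.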

[6] = target: Tyrosine-protein kinase ABL1 (Homo sapiens, UniProt P00519); experiment: Inhibition of ABL ACT labeling site in human A-375 cells at 0.5 uM by KiNativ Profiling analysis relative to control; assay type: cell-based
Summary of the method: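 Intact A375 melanoma cells were treated with compound at 5 or 0.5 μM, then lysed. Lysate kinases were labeled with a lysine-reactive ATP or ADP-biotin probe (KiNativ). Inhibition is read as protection of each kinase labeling site from probe labeling.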

[7] = target: Calcium/calmodulin-dependent protein kinase kinase 2 (Homo sapiens) (UniProt Q96RR4); experiment: Inhibition of CaMKK2 Lys2 labeling site in human A-375 cells at 5 uM by KiNativ Profiling analysis relative to control; assay type: cell-based
Summary of the method: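 Live A375 melanoma cells were treated with compound at 5 or 0.5 μM. The cells were then lysed, and the lysates were labeled with a lysine-reactive ATP or ADP-biotin acyl probe (KiNativ). Inhibition is the compound's protection of each kinase labeling-site peptide from probe labeling, relative to untreated control.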

[8] = target: Mitogen-activated protein kinase 7 (Homo sapiens) (UniProt Q13164); experiment: Inhibition of Erk5 Lys2 labeling site in human A-375 cells at 5 uM by KiNativ Profiling analysis relative to control; assay type: cell-based
Summary of the method: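 Live A375 melanoma cells were treated with compound at 0.5 or 5 μM, then lysed. Lysates were labeled with a lysine-reactive ATP or ADP-biotin probe. The read-out was protection of each kinase probe-labeling site from labeling, relative to control.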

[9] = target: Calcium/calmodulin-dependent protein kinase type II subunit gamma (Homo sapiens) (UniProt Q13555); experiment: Inhibition of CaMK2g Lys1 labeling site harbouring KTSTQEYAAKIINTKK in human A-375 cells at 0.05 uM by KiNativ Profiling analysis relative to control; assay type: cell-based
[10] = target: Cyclin-dependent kinase 18 (Homo sapiens) (UniProt Q07002); experiment: Inhibition of PCTAIRE3 Lys1 labeling site harbouringSKLTENLVALKEIR in human A-375 cells at 0.05 uM by KiNativ Profiling analysis relative to control; assay type: cell-based
[11] = target: Serine/threonine-protein kinase MRCK beta (Homo sapiens) (UniProt Q9Y5S2); experiment: Inhibition of MRCKb in human A-375 cells at 0.05 uM by KiNativ Profiling analysis relative to control; assay type: cell-based
[12] = target: T2, Serine/threonine-protein kinase B-raf (Homo sapiens, UniProt P15056); experiment: Inhibition of BRAF Lys2 labeling site in human A-375 cells at 5 uM by KiNativ Profiling analysis relative to control; assay type: cell-based; summary of the method: as §1
[13] = target: T3, Mitogen-activated protein kinase kinase kinase 2 (Homo sapiens) (UniProt Q9Y2U5); experiment: Inhibition of MAP3K2 Lys1 labeling site harbouring VYLCYDVDTGRELAVKQVQFDPDSPETSKEVNALECEIQLLK in human A-375 cells at 5 uM by KiNativ Profiling analysis relative to control; assay type: cell-based
T3 sequence (whole entry): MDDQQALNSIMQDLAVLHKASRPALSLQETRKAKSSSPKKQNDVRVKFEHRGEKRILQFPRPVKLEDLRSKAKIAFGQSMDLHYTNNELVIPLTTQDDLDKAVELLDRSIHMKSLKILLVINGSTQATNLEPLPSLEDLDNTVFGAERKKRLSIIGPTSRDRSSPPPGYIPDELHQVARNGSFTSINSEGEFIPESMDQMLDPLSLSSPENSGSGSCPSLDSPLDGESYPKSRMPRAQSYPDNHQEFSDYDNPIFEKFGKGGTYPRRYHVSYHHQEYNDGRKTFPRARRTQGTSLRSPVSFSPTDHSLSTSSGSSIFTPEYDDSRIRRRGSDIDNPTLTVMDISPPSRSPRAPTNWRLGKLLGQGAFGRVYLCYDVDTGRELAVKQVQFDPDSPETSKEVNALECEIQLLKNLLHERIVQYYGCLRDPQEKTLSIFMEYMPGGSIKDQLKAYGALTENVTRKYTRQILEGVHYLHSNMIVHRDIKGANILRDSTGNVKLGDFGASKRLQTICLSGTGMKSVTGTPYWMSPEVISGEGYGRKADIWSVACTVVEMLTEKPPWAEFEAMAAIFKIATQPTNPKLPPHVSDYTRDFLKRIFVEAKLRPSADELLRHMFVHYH

[14] = target: T2, Serine/threonine-protein kinase B-raf; experiment: Inhibition of BRAF (unknown origin) Lys2 labeling site by KiNativ Profiling analysis

Sequence of Cyclin-dependent kinase 18 (Homo sapiens) (Q07002 whole entry): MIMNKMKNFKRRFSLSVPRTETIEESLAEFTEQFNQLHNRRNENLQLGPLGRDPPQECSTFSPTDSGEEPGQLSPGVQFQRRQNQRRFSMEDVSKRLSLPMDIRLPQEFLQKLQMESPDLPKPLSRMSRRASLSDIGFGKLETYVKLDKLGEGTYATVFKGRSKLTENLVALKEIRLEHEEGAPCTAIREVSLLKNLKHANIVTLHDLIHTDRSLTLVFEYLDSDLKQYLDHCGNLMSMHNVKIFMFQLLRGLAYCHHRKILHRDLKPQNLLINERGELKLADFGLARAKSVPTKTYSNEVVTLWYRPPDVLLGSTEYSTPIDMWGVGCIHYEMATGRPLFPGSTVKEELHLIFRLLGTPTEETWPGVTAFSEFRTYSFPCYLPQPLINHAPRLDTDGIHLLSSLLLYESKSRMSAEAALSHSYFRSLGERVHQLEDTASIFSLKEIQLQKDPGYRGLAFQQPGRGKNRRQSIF
T2 sequence (P15056 whole entry): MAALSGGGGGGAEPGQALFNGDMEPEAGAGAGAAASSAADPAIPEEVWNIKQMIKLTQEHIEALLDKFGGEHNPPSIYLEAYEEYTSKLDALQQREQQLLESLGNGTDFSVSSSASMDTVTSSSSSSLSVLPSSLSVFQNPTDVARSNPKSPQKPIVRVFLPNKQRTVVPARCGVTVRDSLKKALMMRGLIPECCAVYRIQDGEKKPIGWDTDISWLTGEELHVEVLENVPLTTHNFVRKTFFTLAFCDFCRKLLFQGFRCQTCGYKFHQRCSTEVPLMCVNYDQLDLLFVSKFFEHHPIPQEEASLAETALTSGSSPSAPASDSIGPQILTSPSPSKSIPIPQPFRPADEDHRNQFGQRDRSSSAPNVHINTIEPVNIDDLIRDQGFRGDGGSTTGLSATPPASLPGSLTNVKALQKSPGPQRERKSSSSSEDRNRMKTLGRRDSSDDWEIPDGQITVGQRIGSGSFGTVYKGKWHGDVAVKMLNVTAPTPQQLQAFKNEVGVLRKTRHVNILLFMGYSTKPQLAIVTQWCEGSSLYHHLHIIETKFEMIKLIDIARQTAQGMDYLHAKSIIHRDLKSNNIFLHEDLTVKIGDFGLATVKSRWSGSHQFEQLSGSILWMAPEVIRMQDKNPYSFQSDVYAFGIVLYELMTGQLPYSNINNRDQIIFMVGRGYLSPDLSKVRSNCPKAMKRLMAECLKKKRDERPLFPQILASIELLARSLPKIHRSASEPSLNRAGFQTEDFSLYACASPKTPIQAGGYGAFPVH
Sequence of Mitogen-activated protein kinase 14 (Q16539 whole entry): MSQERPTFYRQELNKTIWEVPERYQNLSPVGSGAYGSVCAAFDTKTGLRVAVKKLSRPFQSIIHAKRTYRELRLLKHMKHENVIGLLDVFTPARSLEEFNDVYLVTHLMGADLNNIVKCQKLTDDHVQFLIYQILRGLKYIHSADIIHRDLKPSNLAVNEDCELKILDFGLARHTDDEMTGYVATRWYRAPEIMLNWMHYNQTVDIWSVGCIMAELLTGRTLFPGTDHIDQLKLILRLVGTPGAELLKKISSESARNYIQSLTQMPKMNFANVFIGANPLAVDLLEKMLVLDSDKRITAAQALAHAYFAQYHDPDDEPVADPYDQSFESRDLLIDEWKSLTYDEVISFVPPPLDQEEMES
Sequence of Serine/threonine-protein kinase MRCK beta (Homo sapiens) (Q9Y5S2 whole entry): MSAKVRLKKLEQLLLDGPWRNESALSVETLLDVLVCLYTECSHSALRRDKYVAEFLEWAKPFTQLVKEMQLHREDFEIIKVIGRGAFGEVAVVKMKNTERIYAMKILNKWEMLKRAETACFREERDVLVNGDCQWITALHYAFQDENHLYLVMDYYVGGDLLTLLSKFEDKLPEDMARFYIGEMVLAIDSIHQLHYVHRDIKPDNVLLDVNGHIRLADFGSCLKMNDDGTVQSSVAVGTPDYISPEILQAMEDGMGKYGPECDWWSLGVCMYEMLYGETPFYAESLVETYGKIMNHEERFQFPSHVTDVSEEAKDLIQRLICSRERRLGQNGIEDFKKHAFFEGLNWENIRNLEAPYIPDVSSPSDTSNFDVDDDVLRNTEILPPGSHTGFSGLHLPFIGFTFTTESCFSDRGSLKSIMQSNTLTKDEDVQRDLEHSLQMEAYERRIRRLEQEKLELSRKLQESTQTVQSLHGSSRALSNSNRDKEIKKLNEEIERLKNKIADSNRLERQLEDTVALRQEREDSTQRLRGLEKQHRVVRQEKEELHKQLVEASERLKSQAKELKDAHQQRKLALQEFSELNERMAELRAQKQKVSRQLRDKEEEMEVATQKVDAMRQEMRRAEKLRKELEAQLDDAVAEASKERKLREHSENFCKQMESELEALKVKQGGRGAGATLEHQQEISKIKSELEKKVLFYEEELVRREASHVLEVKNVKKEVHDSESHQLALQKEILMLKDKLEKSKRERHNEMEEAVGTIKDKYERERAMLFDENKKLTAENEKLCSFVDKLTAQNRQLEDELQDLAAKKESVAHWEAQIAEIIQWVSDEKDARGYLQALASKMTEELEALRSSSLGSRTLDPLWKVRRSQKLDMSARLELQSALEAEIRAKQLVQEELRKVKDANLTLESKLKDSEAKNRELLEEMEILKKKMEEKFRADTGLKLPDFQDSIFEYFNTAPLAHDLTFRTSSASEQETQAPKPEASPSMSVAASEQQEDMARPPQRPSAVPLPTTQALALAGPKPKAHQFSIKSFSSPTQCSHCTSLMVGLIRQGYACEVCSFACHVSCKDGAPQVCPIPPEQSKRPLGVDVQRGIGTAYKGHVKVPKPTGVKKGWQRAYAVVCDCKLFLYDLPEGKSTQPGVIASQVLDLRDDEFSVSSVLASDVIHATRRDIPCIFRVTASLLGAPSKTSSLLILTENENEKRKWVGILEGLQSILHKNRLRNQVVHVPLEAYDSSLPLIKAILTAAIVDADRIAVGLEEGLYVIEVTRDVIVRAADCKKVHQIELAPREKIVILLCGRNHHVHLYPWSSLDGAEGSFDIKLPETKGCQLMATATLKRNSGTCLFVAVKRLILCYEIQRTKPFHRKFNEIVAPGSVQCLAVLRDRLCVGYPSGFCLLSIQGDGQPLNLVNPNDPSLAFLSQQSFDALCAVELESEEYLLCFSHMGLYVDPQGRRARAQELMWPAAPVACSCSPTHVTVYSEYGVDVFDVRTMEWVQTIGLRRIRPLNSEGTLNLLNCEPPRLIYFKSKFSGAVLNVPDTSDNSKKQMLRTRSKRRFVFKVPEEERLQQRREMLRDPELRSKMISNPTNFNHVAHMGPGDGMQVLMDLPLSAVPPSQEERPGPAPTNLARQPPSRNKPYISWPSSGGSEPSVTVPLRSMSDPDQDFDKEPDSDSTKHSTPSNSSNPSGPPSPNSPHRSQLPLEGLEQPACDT
Sequence of Mitogen-activated protein kinase 7 (Homo sapiens) (Q13164 2-816 limits assumed): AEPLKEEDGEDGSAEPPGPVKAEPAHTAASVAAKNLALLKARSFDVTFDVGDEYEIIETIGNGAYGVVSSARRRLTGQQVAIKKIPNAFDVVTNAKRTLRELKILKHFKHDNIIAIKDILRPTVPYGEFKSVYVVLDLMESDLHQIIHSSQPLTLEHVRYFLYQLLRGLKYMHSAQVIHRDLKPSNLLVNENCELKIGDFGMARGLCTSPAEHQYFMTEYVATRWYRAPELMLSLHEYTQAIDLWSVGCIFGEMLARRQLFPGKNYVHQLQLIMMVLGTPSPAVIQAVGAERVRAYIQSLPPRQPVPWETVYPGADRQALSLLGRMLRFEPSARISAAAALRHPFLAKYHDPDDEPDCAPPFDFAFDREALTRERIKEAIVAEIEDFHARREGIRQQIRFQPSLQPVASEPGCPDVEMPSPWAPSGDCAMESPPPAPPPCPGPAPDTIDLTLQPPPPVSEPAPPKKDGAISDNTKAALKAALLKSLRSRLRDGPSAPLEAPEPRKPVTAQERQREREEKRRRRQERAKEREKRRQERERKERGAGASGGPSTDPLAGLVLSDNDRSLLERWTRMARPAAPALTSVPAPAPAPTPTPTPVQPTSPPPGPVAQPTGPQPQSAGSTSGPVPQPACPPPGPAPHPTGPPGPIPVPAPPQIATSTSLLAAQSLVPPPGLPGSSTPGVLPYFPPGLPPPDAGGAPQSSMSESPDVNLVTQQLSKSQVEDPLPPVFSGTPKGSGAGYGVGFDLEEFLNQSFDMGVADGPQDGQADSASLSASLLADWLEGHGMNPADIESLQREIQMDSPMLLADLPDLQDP

`CNc1cc(Oc2cc(C(=O)Nc3cc(-n4cnc(C)c4)cc(C(F)(F)F)c3)ccc2C)ncn1` gave an inhibition [1] of 50.2%.

`CCN1CCN(Cc2ccc(NC(=O)c3ccc(C)c(Oc4ccnc5[nH]ccc45)c3)cc2C(F)(F)F)CC1` showed an inhibition [2] of 70.8%, an inhibition [3] of 51% and an inhibition [4] of 31.7%. It also gave an inhibition [5] of 31.2%, an inhibition [6] greater than 98% and an inhibition [7] of 34.8%. The inhibition [8] was 7.8%, the inhibition [9] was 16.6% and the inhibition [10] was 2.5%. The inhibition [11] was -8.8%, the inhibition [12] was 66.8% and the inhibition [13] was 42.3%. The IC50 [14] was greater than 10 µM.

`CCN1CCN(Cc2ccc(NC(=O)c3ccc(C)c(/C=C/c4cnc5[nH]ccc5c4OC)c3)cc2C(F)(F)F)CC1` showed an inhibition [2] of 48.1%, an inhibition [3] of 50.2% and an inhibition [4] of 11.3%. It also gave an inhibition [5] of 30.2%, an inhibition [6] greater than 98% and an inhibition [7] of 3.9%. For the same compound, the inhibition [8] was 8.7%, the inhibition [9] was 14.5% and the inhibition [10] was 8.5%. It also gave an inhibition [11] of 12.1%, an inhibition [12] of 61.5% and an inhibition [13] of 55.5%. It also gave an IC50 [14] greater than 10 µM.

In the case of `CNc1cc(Oc2cc(C(=O)Nc3cc(N4CCN(C)CC4)cc(C(F)(F)F)c3)ccc2C)ncn1`, the inhibition [1] is reported as 30.2%.

— ChEMBL document CHEMBL5696442, “Discovery of type II inhibitors of TGFβ-activated kinase 1 (TAK1) and mitogen-activated protein kinase kinase kinase kinase 2 (MAP4K2)” (J Med Chem, 2015)
